Hep lipid drop: inhibitors of hepatocyte lipid droplet formation, primary screen, imaging, high-throughput imaging, BODIPY stain. AML12 mouse hepatocytes, oleate lipid droplets. 240,000 tested, 0.4% active. inhibition, % at 6.5 µM;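 active means lipid droplet intensity inhibited by at least 50%, with more than 500 cells counted; inconclusive means wells with under 300 cells, treated as cytotoxic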
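Test system: AML12 hepatocytes (mouse); reagent: oleate loading, 100 µM; dosing: one dose, 6.5 µM compound; incubation: overnight exposure; signal: fluorescence imaging, 20x objective, two fields per well; read-out basis: % inhibition of corrected integrated BODIPY droplet signal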
H9c2 TAG inh: inhibitors of triacylglycerol accumulation, primary screen, cell-based, uHTS, fluorescence, H9c2; 230,000 tested, 0.66% active; inhibition, % at 12.5 µM; H9c2 cells, Nile Red lipid (TAG) fluorescence; cells loaded with 200 µM oleic acid;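 active means pattern-corrected inhibition of lipid staining of at least 50% with the nuclear-stain viability signal not falling by more than 50%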;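 further: 0% = DMSO wells and 100% = triacsin C control wells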
APP 5UTR inh: inhibitors of APP translation via 5'UTR reporter, primary screen, APP 5'UTR luciferase, SH-SY5Y cells; AID 1285, 2008; SH-SY5Y APP 5'UTR-luciferase reporter, luminescence; inhibition, % at 2 µM; 190,000 tested, 0.82% active;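 active means inhibition above a set limit, derived from the sample mean plus 3 SD, cut at about 45% in these data; inconclusive means one replicate passes the limit while the other fails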
aSyn 5UTR inh: MLPCN primary screen, SNCA 5' untranslated region; inhibition, % (tested at 7.5 µM); alpha-synuclein 5'UTR reporter, inhibitor activity; 300,000 tested, 0.82% active; in the data active means inhibition above about 60%; inconclusive means no clear call, values can overlap the other calls;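 further: H4 neuroglioblastoma cells stably carrying SNCA 5'UTR luciferase fusion; 0% = DMSO wells and 100% = positive control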
697 NFkB inh: inhibitors of PMA/ionomycin-induced NF-kB reporter, 697 cells, primary screen, B-cell NF-kB inhibitor project, cell-based, luminescence, uHTS; 697 B-cell NF-kB luciferase reporter, 16 h; inhibition, % at 4 µM; 330,000 tested, 0.33% active; AID 435022, 2010; in the data active means inhibition above about 35%
Jurkat NFkB inh: inhibitors of induced NF-kB luciferase reporter, primary screen, TCR NF-kB activation inhibitor project, cell-based, luminescence, uHTS; Jurkat, PMA/ionomycin-induced NF-kB luciferase reporter; inhibition, % at 4 µM; 330,000 tested, 0.53% active; AID 435003, 2010; in the data active means inhibition above about 50%
TAG conf: triacylglycerol accumulation inhibitors, retest, confirmation, cell-based, single concentration, Nile Red fluorescence, H9c2; shares compounds with H9c2 TAG inh; H9c2 lipid accumulation; cells loaded with 200 µM oleic acid; inhibition, % at 12.5 µM; 990 tested, 71% active; AID 651629, 2012;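 active means mean inhibition across replicates of 40% or more; inactive means mean inhibition below 40%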;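 further: plate controls were DMSO only wells for no effect and Triacsin C treated wells for full effect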
Starred values were filed as active, the others as inactive. Shown are actives, neighbours in structure and some others; about 1.9% of the full set was active somewhere.

CC(=O)c1nc(-c2ccccc2)sc1C was read as Hep lipid drop 3.0, H9c2 TAG inh -9.1, APP 5UTR inh 4.9, aSyn 5UTR inh -21.7, 697 NFkB inh 11.7 and Jurkat NFkB inh -17.0.
COc1cc(NC(=O)c2cc3cccc(OC)c3o2)cc(C(=O)Nc2cccc(C(F)(F)F)c2)c1 was read as Hep lipid drop 11.5, H9c2 TAG inh 54.6*, aSyn 5UTR inh -5.4, 697 NFkB inh 12.6, Jurkat NFkB inh 22.0 and TAG conf 69.3*.
For CCCCNC(=O)C1CCC(CNc2nc(=S)[nH]c3ccccc23)CC1 (stereo unspecified) the results were Hep lipid drop 8.4, H9c2 TAG inh 5.2, APP 5UTR inh -0.9, aSyn 5UTR inh 26.8, 697 NFkB inh 18.0 and Jurkat NFkB inh 4.9.
CCOC(=O)C1=C(C)N(C[C@@H]2CC[C@@H](Cc3ccc(-c4ccccc4)cc3)O2)C(=O)NC1c1ccc(C(F)(F)F)cc1 (stereo partly specified) was read as H9c2 TAG inh 10.3 and 697 NFkB inh 4.5.
C[C@H](O)C#Cc1ccc2c(c1)O[C@@H](CN(C)Cc1ccc(-c3ccccc3)cc1)[C@H](C)CN([C@@H](C)CO)S2(=O)=O was read as H9c2 TAG inh 64.0* and TAG conf 66.3*.
`Nc1c(C(=O)OCC2CCCO2)c2nc3ccccc3nc2n1-c1ccc2c(c1)OCCO2` (stereo unspecified) gave Hep lipid drop -9.4, APP 5UTR inh -6.8, aSyn 5UTR inh 20.8, 697 NFkB inh 7.6 and Jurkat NFkB inh -13.3.
O=[N+]([O-])c1ccccc1CS(=O)(=O)c1ccccc1 was read as H9c2 TAG inh -8.3, aSyn 5UTR inh 2.9, 697 NFkB inh -0.4 and Jurkat NFkB inh 3.6.
CCN1CCN(c2cc(C)c3cc(NC(=O)c4ccc(Br)o4)ccc3n2)CC1 was read as H9c2 TAG inh 58.4*, APP 5UTR inh -1.6, aSyn 5UTR inh -84.5, 697 NFkB inh -2.6, Jurkat NFkB inh -1.4 and TAG conf 37.1.
CSc1sc(-c2ccnc(=S)[nH]2)c(-c2ccccc2)c1C#N was read as Hep lipid drop 7.0, H9c2 TAG inh 75.5*, aSyn 5UTR inh 6.6, 697 NFkB inh -2.1, Jurkat NFkB inh 12.2 and TAG conf 3.6.
For Cn1c(CC(=O)Nc2ccc(F)cc2)nnc1SCC(=O)Nc1nncs1 the results were Hep lipid drop -16.1, aSyn 5UTR inh 6.7, 697 NFkB inh -0.4 and Jurkat NFkB inh 10.9.
`COC(=O)c1ccc(/C=C/c2c(-c3ccsc3)oc3ccc(N4CCOCC4)cc23)cc1` gave H9c2 TAG inh 59.8*, aSyn 5UTR inh 0.3, 697 NFkB inh -5.7, Jurkat NFkB inh -18.4 and TAG conf 54.3*.
COc1ccc(C[C@H]2CN3C(=NC[C@@H]3Cc3ccc(O)cc3)N2C[C@H](C)NC(=O)CCC2CCCCC2)cc1 was read as Hep lipid drop 3.0, H9c2 TAG inh 51.0*, aSyn 5UTR inh 15.5, 697 NFkB inh 15.2, Jurkat NFkB inh 8.7 and TAG conf 39.4.
Screening CCOc1ccc(C(C)=O)cc1CSC(=N)N returned Hep lipid drop -9.5, H9c2 TAG inh -8.4, APP 5UTR inh 18.7, aSyn 5UTR inh -0.9, 697 NFkB inh -15.9 and Jurkat NFkB inh -10.6.
Screening CCCCn1c(N)c(N(CCOC)C(=O)c2cc(S(=O)(=O)N3CCOCC3)ccc2Cl)c(=O)[nH]c1=O returned H9c2 TAG inh -1.3.
`Cc1cccnc1C(c1ccc(F)cc1)N(C)C(=O)C1CCN(CCOc2ccc(Cl)cc2Cl)CC1` (stereo unspecified) gave H9c2 TAG inh 4.7.
For COc1ccc(-c2cn(-c3ccc(C)cc3)c(=O)n2CC(=O)Nc2ccc(OC)cc2OC)cc1 the results were Hep lipid drop 6.3, H9c2 TAG inh 20.7, APP 5UTR inh 12.3, aSyn 5UTR inh -27.7, 697 NFkB inh 8.3 and Jurkat NFkB inh -6.4.
For O=C1Nc2ccc(Br)cc2/C1=N\N=C\C1=C(N2CCOCC2)C(=C/c2ccccc2)/CC1 the results were H9c2 TAG inh 84.5* and TAG conf 136.4*.
O=C(Nc1ccc(-c2csc(Nc3cccc(C(F)(F)F)c3)n2)cc1)c1cc([N+](=O)[O-])cc(C(F)(F)F)c1 was read as Hep lipid drop 7.4, H9c2 TAG inh 71.5*, aSyn 5UTR inh 31.8, 697 NFkB inh -45.0, Jurkat NFkB inh -10.3 and TAG conf 68.5*.
`CCOc1cc(CNCCCN2CCOCC2)cc(Cl)c1OCC(=O)NC(C)(C)C` gave aSyn 5UTR inh -0.3, 697 NFkB inh 1.4 and Jurkat NFkB inh -8.2.
For CC(C)(C)NC(=O)C[C@H]1C[C@H](C(=O)N2CCCCC2)[C@@]2(CCc3ccccc3)c3[nH]c4ccc(Cl)cc4c3CCN2C1=O the results were H9c2 TAG inh 61.7*, 697 NFkB inh 1.0 and TAG conf 44.9*.
Screening CC1(C)Nc2ccccc2C(=O)N1c1ccc(Br)cc1 returned H9c2 TAG inh -4.6, aSyn 5UTR inh -84.0, 697 NFkB inh -148.7 and Jurkat NFkB inh -124.5.
For CCc1nnc(NS(=O)(=O)c2ccc(NC(=O)c3ccc([N+](=O)[O-])s3)cc2)s1 the results were H9c2 TAG inh 66.9* and TAG conf 7.7.
Nc1nc(SCc2ccccc2[N+](=O)[O-])c2ncn(Cc3ccccc3)c2n1 was read as H9c2 TAG inh 12.3.
Screening COc1ccc(CC(N)c2csc(NC(=O)Nc3ccccc3C(C)C)n2)cc1 (stereo unspecified) returned H9c2 TAG inh 57.7* and TAG conf 41.9*.
For CCOc1ccccc1C1CC(=O)NC2=C1C(=O)CCC2 (stereo unspecified) the results were APP 5UTR inh -3.5, aSyn 5UTR inh -46.1, 697 NFkB inh -22.1 and Jurkat NFkB inh 47.2.
`CCN1CCN(Cc2ccc(NC(=O)c3cc(NC(=O)c4cncc(-c5cccs5)c4)cc(OC)c3)cc2C(F)(F)F)CC1` gave H9c2 TAG inh 57.1*, aSyn 5UTR inh 108.8*, 697 NFkB inh 9.3, Jurkat NFkB inh 6.7 and TAG conf 43.6*.
Screening COc1ccc(NC2=NC(=S)N(c3ccc(C)cc3)C23CCCCC3)cc1 returned H9c2 TAG inh 56.8*, APP 5UTR inh 8.9, aSyn 5UTR inh 35.7, 697 NFkB inh -19.2, Jurkat NFkB inh -17.3 and TAG conf 29.9.

Bioassay records from PubChem.
